Assay: Inhibition of AchE in fly head nerve cells using acetylthiocholine iodide as substrate preincubated for 20 mins followed by substrate addition and measured every 30s for 1 hr by DTNB reagent based Ellman's spectrophotometric method
Settings: Diptera, Nerve cell
Method in brief: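 Modified spectrophotometric AChE method, with chlorpyrifos and huperzine A run alongside as positive controls.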

SMILES | IC50 [µM]
CC(=O)N1CCCC[C@H]1[C@@]12C[C@@H](C[C@H]3CCCN[C@@H]31)[C@H]1CCCCN1C2 | 5.65
CC(=O)O[C@H]1CCN2C[C@@H]3C[C@@H](CN4C(=O)[C@H](O)CC[C@H]34)[C@@H]2C1 | 9.77
C=CCCN1C[C@@H]2C[C@@H](CN3C(=O)CC[C@H](O)[C@]23O)C1=O | 29.6
C=CCCN1C[C@@H]2C[C@@H](Cn3c2cccc3=O)C1=O | 12.8
C1CC[C@H]([C@]23C[C@@H](C[C@@H]4CCCN[C@H]42)[C@H]2CCCCN2C3)NC1 | 5.56
C=CCCN1C[C@@H]2C[C@@H](CN3C(=O)CCC=C23)C1=O | 20
O=C1C(CCCO)=C[C@H]2C[C@]1([C@@H]1CCCCN1)CN1CCCC[C@@H]21 | 1.55
CN1CCCC[C@H]1[C@@]12C[C@H](C[C@H]3CCCN[C@@H]31)[C@H]1CCCCN1C2 | 17
C=CCCN1C[C@@H]2C[C@@H](CN3C(=O)CCC[C@]23OC)C1=O | 15.7
C1=C2CCCN3CN4CCCC[C@@H]4[C@]4(C[C@@H]1[C@H]1CCCCN1C4)[C@@H]23 | 5.23
CC(=O)N1CCCC[C@@H]1[C@]12C[C@H](C[C@@H]3CCCN[C@H]31)[C@H]1CCCCN1C2 | 8.48
CCOP(=S)(OCC)Oc1nc(Cl)c(Cl)cc1Cl [CHLORPYRIFOS] | 0.0233
C/C=C1\[C@H]2C=C(C)C[C@]1(N)c1ccc(=O)[nH]c1C2 [HUPERZINE A] | 0.12

Reference: ChEMBL document CHEMBL5390206, “Ormosianines A-P, Structurally Diverse Quinolizidine Alkaloids with AChE Inhibitory Effects from Ormosia yunnanensis” (J Nat Prod, 2023)
